Measured values published in ChEMBL document CHEMBL4689842, “EUbOPEN Chemogenomics Library wave 1” (2021).

Test system: HEK-293T
Experiment: Multiplex assay against HEK293T;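 on Population Tubulin-Different-Phenotype (%): share of the cells with healthy nuclei that show this phenotype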
Format: toxicity, cell-based
Details: human
In short: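 Live cells were stained at seeding with Hoechst33342, BioTracker Green Microtubule Cytoskeleton Dye, MitoTracker Red and Annexin V Alexa Fluor 680, then imaged on a CQ1 microscope at 37°C and 5% CO2 after compound addition. CellPathfinder machine-learning gating split cells into Hoechst high-intensity objects or normal cells. Normal cells were split into healthy, pyknosed or fragmented nuclei, and pyknosed cells into mitotic or apoptotic. Tubulin, mitochondrial-mass and membrane-permeability phenotypes are per cents of healthy-nucleus cells.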

[1] = 12 h, 1 µM, compound concentration 1 uM, replicate 1
[2] = 12 h, 1 µM, compound concentration 1 uM, replicate 2
[3] = 12 h, 10 µM, compound concentration 10 uM, replicate 1
[4] = 12 h, 10 µM, compound concentration 10 uM, replicate 2
[5] = 24 h, 1 µM, compound concentration 1 uM, replicate 1
[6] = 24 h, 1 µM, compound concentration 1 uM, replicate 2
[7] = 24 h, 10 µM, compound concentration 10 uM, replicate 1
[8] = 24 h, 10 µM, compound concentration 10 uM, replicate 2
[9] = 48 h, 1 µM, compound concentration 1 uM, replicate 1
[10] = 48 h, 1 µM, compound concentration 1 uM, replicate 2
[11] = 48 h, 10 µM, compound concentration 10 uM, replicate 1
[12] = 48 h, 10 µM, compound concentration 10 uM, replicate 2

CC(C)c1cc(Nc2nc(N3CCC[C@H](N)C3)ncc2C(N)=O)cc(C(C)C)n1
Population Apoptotic (%) [1]: 61%
Population Fragmented Nuclei (%) [1]: 9%
Population Healthy Nuclei (%) [1]: 30%
Population Hoechst High Intensity Objects (%) [1]: 11%
Population Membrane Permeable-Phenotype (%) [1]: 9%
Population Mitochondria Different-Phenotype (%) [1]: 95%
Population Mitotic Cells (%) [1]: 38%
Population Normal (%) [1]: 88%
Population Pyknosed Nuclei (%) [1]: 60%
Population Tubulin-Different-Phenotype (%) [1]: 100%
Total Cell Count [1]: 225
Population Apoptotic (%) [2]: 52%
Population Fragmented Nuclei (%) [2]: 5%
Population Healthy Nuclei (%) [2]: 26%
Population Hoechst High Intensity Objects (%) [2]: 7%
Population Membrane Permeable-Phenotype (%) [2]: 8%
Population Mitochondria Different-Phenotype (%) [2]: 91%
Population Mitotic Cells (%) [2]: 47%
Population Normal (%) [2]: 92%
Population Pyknosed Nuclei (%) [2]: 68%
Population Tubulin-Different-Phenotype (%) [2]: 97%
Total Cell Count [2]: 140
Population Apoptotic (%) [3]: 88%
Population Healthy Nuclei (%) [3]: 6%
Population Hoechst High Intensity Objects (%) [3]: 18%
Population Membrane Permeable-Phenotype (%) [3]: 0%
Population Mitochondria Different-Phenotype (%) [3]: 93%
Population Mitotic Cells (%) [3]: 11%
Population Normal (%) [3]: 81%
Population Pyknosed Nuclei (%) [3]: 86%
Population Tubulin-Different-Phenotype (%) [3]: 43%
Total Cell Count [3]: 313
Population Apoptotic (%) [4]: 64%
Population Fragmented Nuclei (%) [4]: 7%
Population Healthy Nuclei (%) [4]: 5%
Population Hoechst High Intensity Objects (%) [4]: 5%
Population Membrane Permeable-Phenotype (%) [4]: 10%
Population Mitochondria Different-Phenotype (%) [4]: 90%
Population Mitotic Cells (%) [4]: 35%
Population Normal (%) [4]: 94%
Population Pyknosed Nuclei (%) [4]: 87%
Population Tubulin-Different-Phenotype (%) [4]: 40%
Total Cell Count [4]: 206
Population Apoptotic (%) [5]: 65%
Population Fragmented Nuclei (%) [5]: 8%
Population Healthy Nuclei (%) [5]: 28%
Population Hoechst High Intensity Objects (%) [5]: 14%
Population Membrane Permeable-Phenotype (%) [5]: 5%
Population Mitochondria Different-Phenotype (%) [5]: 94%
Population Mitotic Cells (%) [5]: 34%
Population Normal (%) [5]: 85%
Population Pyknosed Nuclei (%) [5]: 63%
Population Tubulin-Different-Phenotype (%) [5]: 91%
Total Cell Count [5]: 234
Population Apoptotic (%) [6]: 62%
Population Fragmented Nuclei (%) [6]: 9%
Population Healthy Nuclei (%) [6]: 40%
Population Hoechst High Intensity Objects (%) [6]: 5%
Population Membrane Permeable-Phenotype (%) [6]: 9%
Population Mitochondria Different-Phenotype (%) [6]: 89%
Population Mitotic Cells (%) [6]: 37%
Population Normal (%) [6]: 94%
Population Pyknosed Nuclei (%) [6]: 49%
Population Tubulin-Different-Phenotype (%) [6]: 96%
Total Cell Count [6]: 170
Population Apoptotic (%) [7]: 90%
Population Fragmented Nuclei (%) [7]: 14%
Population Healthy Nuclei (%) [7]: 2%
Population Hoechst High Intensity Objects (%) [7]: 22%
Population Membrane Permeable-Phenotype (%) [7]: 0%
Population Mitochondria Different-Phenotype (%) [7]: 100%
Population Mitotic Cells (%) [7]: 9%
Population Normal (%) [7]: 77%
Population Pyknosed Nuclei (%) [7]: 82%
Population Tubulin-Different-Phenotype (%) [7]: 28%
Total Cell Count [7]: 321
Population Apoptotic (%) [8]: 89%
Population Fragmented Nuclei (%) [8]: 11%
Population Healthy Nuclei (%) [8]: 15%
Population Hoechst High Intensity Objects (%) [8]: 8%
Population Membrane Permeable-Phenotype (%) [8]: 10%
Population Mitochondria Different-Phenotype (%) [8]: 40%
Population Mitotic Cells (%) [8]: 10%
Population Normal (%) [8]: 91%
Population Pyknosed Nuclei (%) [8]: 72%
Population Tubulin-Different-Phenotype (%) [8]: 70%
Total Cell Count [8]: 206
Population Apoptotic (%) [9]: 72%
Population Fragmented Nuclei (%) [9]: 13%
Population Healthy Nuclei (%) [9]: 39%
Population Hoechst High Intensity Objects (%) [9]: 15%
Population Membrane Permeable-Phenotype (%) [9]: 2%
Population Mitochondria Different-Phenotype (%) [9]: 85%
Population Mitotic Cells (%) [9]: 27%
Population Normal (%) [9]: 84%
Population Pyknosed Nuclei (%) [9]: 46%
Population Tubulin-Different-Phenotype (%) [9]: 95%
Total Cell Count [9]: 246
Population Apoptotic (%) [10]: 66%
Population Fragmented Nuclei (%) [10]: 7%
Population Healthy Nuclei (%) [10]: 55%
Population Hoechst High Intensity Objects (%) [10]: 7%
Population Membrane Permeable-Phenotype (%) [10]: 3%
Population Mitochondria Different-Phenotype (%) [10]: 81%
Population Mitotic Cells (%) [10]: 33%
Population Normal (%) [10]: 92%
Population Pyknosed Nuclei (%) [10]: 36%
Population Tubulin-Different-Phenotype (%) [10]: 96%
Total Cell Count [10]: 213
Population Apoptotic (%) [11]: 71%
Population Fragmented Nuclei (%) [11]: 22%
Population Healthy Nuclei (%) [11]: 2%
Population Hoechst High Intensity Objects (%) [11]: 17%
Population Membrane Permeable-Phenotype (%) [11]: 0%
Population Mitochondria Different-Phenotype (%) [11]: 100%
Population Mitotic Cells (%) [11]: 28%
Population Normal (%) [11]: 82%
Population Pyknosed Nuclei (%) [11]: 74%
Population Tubulin-Different-Phenotype (%) [11]: 57%
Total Cell Count [11]: 341
Population Apoptotic (%) [12]: 92%
Population Fragmented Nuclei (%) [12]: 23%
Population Healthy Nuclei (%) [12]: 26%
Population Hoechst High Intensity Objects (%) [12]: 7%
Population Membrane Permeable-Phenotype (%) [12]: 13%
Population Mitochondria Different-Phenotype (%) [12]: 64%
Population Mitotic Cells (%) [12]: 7%
Population Normal (%) [12]: 92%
Population Pyknosed Nuclei (%) [12]: 50%
Population Tubulin-Different-Phenotype (%) [12]: 91%
Total Cell Count [12]: 182
Population Apoptotic (%) (replicate 1): 30%
Population Fragmented Nuclei (%) (replicate 1): 5%
Population Healthy Nuclei (%) (replicate 1): 23%
Population Hoechst High Intensity Objects (%) (replicate 1): 12%
Population Membrane Permeable-Phenotype (%) (replicate 1): 0%
Population Mitochondria Different-Phenotype (%) (replicate 1): 74%
Population Mitotic Cells (%) (replicate 1): 69%
Population Normal (%) (replicate 1): 87%
Population Pyknosed Nuclei (%) (replicate 1): 71%
Population Tubulin-Different-Phenotype (%) (replicate 1): 3%
